These results are taken from PubChem BioAssay AID1745 (Sanford-Burnham Center for Chemical Genomics, 2009).

SMILES strings stand for the structures. Activity calls are given as the source filed them.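 How the source made its calls: active means cell kill with TRAIL plus compound beats the two separate kills summed, at every dose, and climbs with dose; inactive means the rest.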

This experiment deals with 184B5 cells, TRAIL potentiation, ATPlite cytotoxicity, 24 h. Description: normal mammary cell killing with TRAIL – 184B5 normal mammary epithelial cells, counter-screen for TRAIL sensitizer project, confirmation (AID 1745). The conditions noted are these: stronger effect = higher value. Summed up:
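material = Normal 184B5 cells | also added = TRAIL at 1000 ng/mL final | doses = compound at final concentrations from 1.25 to 5 µM | incubation = compound 4 h then TRAIL 24 h, 37 °C | detection = ATPLite luminescence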
Background: A counterscreen serves to expose hits that act by an unwanted route or on another target.

[1] abbreviates: compound alone cytotoxicity, at 5 µM.
Setting [2] is: compound plus TRAIL, at 1.25 µM.

Take `CSc1nc(-c2ccc(C)cc2)nc(C(Cl)Cl)n1`: the cytotoxicity with TRAIL (at 5 µM) is 41% (inactive); the cytotoxicity with TRAIL under setting [2] is 35%; the cytotoxicity with TRAIL (compound plus TRAIL, at 2.5 µM) came to 39%. The cytotoxicity by setting is: under setting [1], 9%; (compound alone, at 1.25 µM) 2%; (compound alone, at 2.5 µM) 6%.
For the molecule `CSc1nc(-c2ccccc2)nc(C(Cl)Cl)n1`, the cytotoxicity with TRAIL runs as follows: (at 5 µM) 32% (inactive); under setting [2], 28%; (compound plus TRAIL, at 2.5 µM) 28%. The cytotoxicity is, setting by setting: under setting [1], 22%; (compound alone, at 1.25 µM) 19%; (compound alone, at 2.5 µM) 22%.
Consider `CCSc1nc(-c2ccccc2)nc(C(Cl)Cl)n1`, for which the cytotoxicity with TRAIL by setting is: (at 5 µM) 25% (inactive); under setting [2], 21%; (compound plus TRAIL, at 2.5 µM) 22%. Besides, the cytotoxicity by setting is: under setting [1], 11%; (compound alone, at 1.25 µM) 10%; (compound alone, at 2.5 µM) 11%.
